# ChEMBL document CHEMBL5247575 (J Med Chem, 2018)
# Tests used:
# Assay type in all cases: functional
# Pseudomonas aeruginosa [1] = experiment: Synergistic antibacterial activity against Pseudomonas aeruginosa CL232 assessed as meropenem MIC at 4 ug/ml by broth microdilution method; details: dose 4 µg/ml
# Acinetobacter baumannii [2] = experiment: Synergistic antibacterial activity against Acinetobacter baumannii PR363 producing OXA-23 assessed as cefepime MIC at 8 ug/ml by broth microdilution method; details: dose 8 µg/ml
# Acinetobacter baumannii [3] = experiment: Synergistic antibacterial activity against Acinetobacter baumannii PR440 producing OXA-23/24/40 assessed as meropenem MIC at 8 ug/ml by broth microdilution method; details: dose 8 µg/ml
# Klebsiella pneumoniae [4] = experiment: Synergistic antibacterial activity against Klebsiella pneumoniae 977/1916 producing KPC-3 assessed as cefepime MIC at 8 ug/ml by broth microdilution method; details: dose 8 µg/ml
# Pseudomonas aeruginosa [5] = experiment: Synergistic antibacterial activity against Pseudomonas aeruginosa 715 assessed as meropenem MIC at 8 ug/ml by broth microdilution method; details: dose 8 µg/ml
# Pseudomonas aeruginosa [6] = experiment: Synergistic antibacterial activity against Pseudomonas aeruginosa 839 assessed as meropenem MIC at 4 ug/ml by broth microdilution method; details: dose 4 µg/ml
# Klebsiella pneumoniae [7] = experiment: Synergistic antibacterial activity against Klebsiella pneumoniae jefferson 1773 producing OXA-181 assessed as meropenem MIC at 4 ug/ml by broth microdilution method; details: dose 4 µg/ml
# Escherichia coli [8] = experiment: Synergistic antibacterial activity against Escherichia coli DH10B transfected with pBC SK (-) KPC-3 assessed as meropenem MIC at 4 ug/ml by broth microdilution method; details: dose 4 µg/ml
# Klebsiella pneumoniae [9] = experiment: Synergistic antibacterial activity against Klebsiella pneumoniae 761/1723 producing KPC-3 assessed as cefepime MIC at 4 ug/ml by broth microdilution method; details: dose 4 µg/ml
# Procedure, shortened: (§1)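 Broth microdilution per CLSI guidelines, using custom frozen panels. […] Each partner drug was also tested alone. MICs were run in triplicate and the modal value is reported.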
# Acinetobacter baumannii [10] = experiment: Synergistic antibacterial activity against Acinetobacter baumannii PR381 producing OXA-24/40 assessed as cefepime MIC at 8 ug/ml by broth microdilution method; details: dose 8 µg/ml
# Escherichia coli [11] = experiment: Synergistic antibacterial activity against Escherichia coli DH10B transfected with pBC SK (-) OXA-48 assessed as meropenem MIC at 4 ug/ml by broth microdilution method; details: dose 4 µg/ml; procedure, shortened: as §1
# Klebsiella pneumoniae [12] = experiment: Synergistic antibacterial activity against Klebsiella pneumoniae 1398/2291 producing KPC-3 assessed as cefepime MIC at 8 ug/ml by broth microdilution method; details: dose 8 µg/ml; procedure, shortened: as §1
# Escherichia coli [13] = experiment: Synergistic antibacterial activity against Escherichia coli DH10B transfected with pBC SK (-) KPC-2 assessed as meropenem MIC at 4 ug/ml by broth microdilution method; details: dose 4 µg/ml
# Acinetobacter baumannii [14] = experiment: Synergistic antibacterial activity against Acinetobacter baumannii PR381 producing OXA-24/40 assessed as meropenem MIC at 4 ug/ml by broth microdilution method; details: dose 4 µg/ml
# Escherichia coli [15] = experiment: Synergistic antibacterial activity against Escherichia coli DH10B assessed as cefepime MIC at 4 ug/ml by broth microdilution method; details: dose 4 µg/ml
# Acinetobacter baumannii [16] = experiment: Synergistic antibacterial activity against Acinetobacter baumannii PR381 producing OXA-24/40 assessed as cefepime MIC at 4 ug/ml by broth microdilution method; details: dose 4 µg/ml
# Escherichia coli [17] = experiment: Antibacterial activity against Escherichia coli DH10B by broth microdilution method
# Acinetobacter baumannii [18] = experiment: Synergistic antibacterial activity against Acinetobacter baumannii PR420 producing OXA-23/24/40 assessed as cefepime MIC at 4 ug/ml by broth microdilution method; details: dose 4 µg/ml
# Pseudomonas aeruginosa [19] = experiment: Antibacterial activity against Pseudomonas aeruginosa 839 by broth microdilution method
# Klebsiella pneumoniae [20] = experiment: Synergistic antibacterial activity against Klebsiella pneumoniae 11978 producing OXA-48 assessed as cefepime MIC at 8 ug/ml by broth microdilution method; details: dose 8 µg/ml; procedure, shortened: as §1
# Pseudomonas aeruginosa [21] = experiment: Synergistic antibacterial activity against Pseudomonas aeruginosa 839 assessed as cefepime MIC at 8 ug/ml by broth microdilution method; details: dose 8 µg/ml
# Klebsiella pneumoniae [22] = experiment: Synergistic antibacterial activity against Klebsiella pneumoniae 729/1679 producing KPC-3 assessed as cefepime MIC at 4 ug/ml by broth microdilution method; details: dose 4 µg/ml; procedure, shortened: as §1
# Escherichia coli [23] = experiment: Antibacterial activity against Escherichia coli DH10B transfected with pBC SK (-) PDC-3 by broth microdilution method
# Klebsiella pneumoniae [24] = experiment: Synergistic antibacterial activity against Klebsiella pneumoniae 1315/2198 producing KPC-3 assessed as cefepime MIC at 4 ug/ml by broth microdilution method; details: dose 4 µg/ml; procedure, shortened: as §1
# Acinetobacter baumannii [25] = experiment: Synergistic antibacterial activity against Acinetobacter baumannii PR420 producing OXA-23/24/40 assessed as meropenem MIC at 8 ug/ml by broth microdilution method; details: dose 8 µg/ml
# Escherichia coli [26] = experiment: Synergistic antibacterial activity against Escherichia coli DH10B transfected with pBC SK (-) OXA-48 assessed as cefepime MIC at 4 ug/ml by broth microdilution method; details: dose 4 µg/ml; procedure, shortened: as §1
# Klebsiella pneumoniae [27] = experiment: Synergistic antibacterial activity against Klebsiella pneumoniae jefferson 1775 producing OXA-48 assessed as meropenem MIC at 8 ug/ml by broth microdilution method; details: dose 8 µg/ml
# Acinetobacter baumannii [28] = experiment: Synergistic antibacterial activity against Acinetobacter baumannii PR359 producing OXA-23 assessed as cefepime MIC at 8 ug/ml by broth microdilution method; details: dose 8 µg/ml
# Escherichia coli [29] = experiment: Synergistic antibacterial activity against Escherichia coli DH10B transfected with pBR322-catI-KPC-2 assessed as meropenem MIC at 8 ug/ml by broth microdilution method; details: dose 8 µg/ml; procedure, shortened: as §1
# Escherichia coli [30] = experiment: Synergistic antibacterial activity against Escherichia coli DH10B transfected with pBC SK (-) PDC-3 assessed as cefepime MIC at 4 ug/ml by broth microdilution method; details: dose 4 µg/ml; procedure, shortened: as §1
# Klebsiella pneumoniae [31] = experiment: Synergistic antibacterial activity against Klebsiella pneumoniae 901/1860 producing KPC-3 assessed as meropenem MIC at 8 ug/ml by broth microdilution method; details: dose 8 µg/ml
# Acinetobacter baumannii [32] = experiment: Synergistic antibacterial activity against Acinetobacter baumannii PR363 producing OXA-23 assessed as cefepime MIC at 4 ug/ml by broth microdilution method; details: dose 4 µg/ml
# Klebsiella pneumoniae [33] = experiment: Synergistic antibacterial activity against Klebsiella pneumoniae 1398/2291 producing KPC-3 assessed as meropenem MIC at 4 ug/ml by broth microdilution method; details: dose 4 µg/ml; procedure, shortened: as §1
# Klebsiella pneumoniae [34] = experiment: Synergistic antibacterial activity against Klebsiella pneumoniae 1354/2241 producing KPC-3 assessed as cefepime MIC at 8 ug/ml by broth microdilution method; details: dose 8 µg/ml; procedure, shortened: as §1
# Klebsiella pneumoniae [35] = experiment: Synergistic antibacterial activity against Klebsiella pneumoniae jefferson 1773 producing OXA-181 assessed as cefepime MIC at 8 ug/ml by broth microdilution method; details: dose 8 µg/ml
# Klebsiella pneumoniae [36] = experiment: Synergistic antibacterial activity against Klebsiella pneumoniae 972/1910 producing KPC-3 assessed as meropenem MIC at 8 ug/ml by broth microdilution method; details: dose 8 µg/ml
# Klebsiella pneumoniae [37] = experiment: Synergistic antibacterial activity against Klebsiella pneumoniae NY BS producing OXA-232 assessed as meropenem MIC at 8 ug/ml by broth microdilution method; details: dose 8 µg/ml
# Pseudomonas aeruginosa [38] = experiment: Synergistic antibacterial activity against Pseudomonas aeruginosa 776 assessed as meropenem MIC at 4 ug/ml by broth microdilution method; details: dose 4 µg/ml
# Acinetobacter baumannii [39] = experiment: Synergistic antibacterial activity against Acinetobacter baumannii PR420 producing OXA-23/24/40 assessed as cefepime MIC at 8 ug/ml by broth microdilution method; details: dose 8 µg/ml
# Acinetobacter baumannii [40] = experiment: Synergistic antibacterial activity against Acinetobacter baumannii PR474 producing OXA-23/24/40 assessed as meropenem MIC at 4 ug/ml by broth microdilution method; details: dose 4 µg/ml
SMILES,MIC (Pseudomonas aeruginosa [1]) [µg/mL],MIC (Acinetobacter baumannii [2]) [µg/mL],MIC (Acinetobacter baumannii [3]) [µg/mL],MIC (Klebsiella pneumoniae [4]) [µg/mL],MIC (Pseudomonas aeruginosa [5]) [µg/mL],MIC (Pseudomonas aeruginosa [6]) [µg/mL],MIC (Escherichia coli [8]) [µg/mL],MIC (Klebsiella pneumoniae [9]) [µg/mL],MIC (Acinetobacter baumannii [10]) [µg/mL],MIC (Escherichia coli [11]) [µg/mL],MIC (Klebsiella pneumoniae [12]) [µg/mL],MIC (Escherichia coli [13]) [µg/mL],MIC (Acinetobacter baumannii [14]) [µg/mL],MIC (Escherichia coli [15]) [µg/mL],MIC (Acinetobacter baumannii [16]) [µg/mL],MIC (Pseudomonas aeruginosa [19]) [µg/mL],MIC (Klebsiella pneumoniae [20]) [µg/mL],MIC (Pseudomonas aeruginosa [21]) [µg/mL],MIC (Klebsiella pneumoniae [22]) [µg/mL],MIC (Klebsiella pneumoniae [24]) [µg/mL],also measured
N#C[C@@H]1CC[C@@H]2CN1C(=O)N2OS(=O)(=O)[O-].[Na+],16,8,2,≤ 0.12,16,1,≤ 0.12,≤ 0.12,16,≤ 0.12,0.25,≤ 0.12,> 16,≤ 0.12,16,> 16,0.5,8,0.5,0.25,MIC (Klebsiella pneumoniae [7]): 0.25 µg/mL; MIC (Escherichia coli [17]): > 16 µg/mL; MIC (Acinetobacter baumannii [18]): > 16 µg/mL; MIC (Escherichia coli [23]): > 16 µg/mL; MIC (Acinetobacter baumannii [25]): 8 µg/mL; MIC (Escherichia coli [26]): ≤ 0.12 µg/mL; MIC (Klebsiella pneumoniae [27]): ≤ 0.12 µg/mL; MIC (Acinetobacter baumannii [28]): 8 µg/mL; MIC (Escherichia coli [29]): ≤ 0.12 µg/mL; MIC (Escherichia coli [30]): ≤ 0.12 µg/mL; MIC (Klebsiella pneumoniae [31]): ≤ 0.12 µg/mL; MIC (Acinetobacter baumannii [32]): 8 µg/mL; MIC (Klebsiella pneumoniae [33]): ≤ 0.12 µg/mL; MIC (Klebsiella pneumoniae [34]): ≤ 0.12 µg/mL; MIC (Klebsiella pneumoniae [35]): 1 µg/mL; MIC (Klebsiella pneumoniae [36]): ≤ 0.12 µg/mL; MIC (Klebsiella pneumoniae [37]): ≤ 0.12 µg/mL; MIC (Pseudomonas aeruginosa [38]): 16 µg/mL; MIC (Acinetobacter baumannii [39]): > 16 µg/mL; MIC (Acinetobacter baumannii [40]): > 16 µg/mL
O=C(NNC(=O)[C@@H]1CC[C@@H]2CN1C(=O)N2OS(=O)(=O)O)[C@@H]1CCNC1,> 16,8,> 16,≤ 0.12,0.5,≤ 0.12,≤ 0.12,≤ 0.12,16,≤ 0.12,≤ 0.12,≤ 0.12,> 16,≤ 0.12,16,4,≤ 0.12,≤ 0.12,≤ 0.12,≤ 0.12,MIC (Acinetobacter baumannii [25]): > 16 µg/mL; MIC (Escherichia coli [26]): ≤ 0.12 µg/mL; MIC (Klebsiella pneumoniae [27]): ≤ 0.12 µg/mL; MIC (Acinetobacter baumannii [28]): 16 µg/mL; MIC (Escherichia coli [29]): ≤ 0.12 µg/mL; MIC (Escherichia coli [30]): ≤ 0.12 µg/mL; MIC (Klebsiella pneumoniae [31]): ≤ 0.12 µg/mL; MIC (Acinetobacter baumannii [32]): 8 µg/mL; MIC (Klebsiella pneumoniae [33]): ≤ 0.12 µg/mL; MIC (Klebsiella pneumoniae [34]): ≤ 0.12 µg/mL; MIC (Klebsiella pneumoniae [35]): ≤ 0.12 µg/mL; MIC (Klebsiella pneumoniae [36]): ≤ 0.12 µg/mL; MIC (Klebsiella pneumoniae [37]): ≤ 0.12 µg/mL; MIC (Pseudomonas aeruginosa [38]): 16 µg/mL; MIC (Acinetobacter baumannii [39]): > 16 µg/mL; MIC (Acinetobacter baumannii [40]): > 16 µg/mL
